Experimental data from ChEMBL document CHEMBL1141797, “Norsesquiterpenes from the brown alga Dictyopteris divaricata” (J Nat Prod, 2005).

Assays:
Assay type in all cases: functional, cell-based
A549 = experiment: Cytotoxicity against human A549 cells by MTT method
Summary of the method: (§1)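 MTT colorimetric read-out of cell viability, expressed as IC50 in µg/mL. Human tumour lines by origin: A549 lung adenocarcinoma, BGC-823 stomach cancer, MCF-7 breast cancer, Bel7402 hepatoma, HCT-8 colon cancer.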

BGC-823 = experiment: Cytotoxicity against human BGC823 cells by MTT method; summary of the method: as §1
MCF7 = experiment: Cytotoxicity against human MCF7 cells by MTT method; summary of the method: as §1
Bel-7402 = experiment: Cytotoxicity against human Bel7402 cells by MTT method; summary of the method: as §1
HCT-8 = experiment: Cytotoxicity against human HCT8 cells by MTT method; summary of the method: as §1

Measured: IC50

CC(C)[C@@H]1CC[C@@H](C)[C@@]2(O)CC(=O)C=C12
> 10 µg/mL: all assays above

CC(C)[C@@H]1CC[C@@H](C)[C@]2(O)CCC(=O)C=C12
> 10 µg/mL: all assays above

CC(C)[C@H]1CC[C@H](C)C2=CC(=O)C[C@@]21O
> 10 µg/mL: all assays above

CC(C)[C@@H]1CC[C@@H](C)[C@]2(O)CC(=O)C=C12
> 10 µg/mL: all assays above
